Measured values from different studies.
Protocols differ between the studies behind these lines.
AMY2: Pancreatic alpha-amylase (AMY2, Sus scrofa, UniProt P00690)
PADI3: Protein-arginine deiminase type-3 (PADI3, Homo sapiens, UniProt Q9ULW8)
GAK: Cyclin-G-associated kinase (GAK, Homo sapiens, UniProt O14976)
KRAS G12C: GTPase KRas (KRAS, Homo sapiens, UniProt P01116, G12C)
Maoa: Amine oxidase [flavin-containing] A (Maoa, Rattus norvegicus, UniProt P21396)

| Compound | target | assay | setting | measurement | result |
| --- | --- | --- | --- | --- | --- |
| CCCN(O)N=Nc1ccc(S(=O)(=O)Nc2nccs2)cc1 | AMY2 | enzyme activity, inhibitor | 240 µg/mL | inhibition | 63.2% |
| CCCOc1ccc(OC)c(F)c1C(=O)c1ccc(C(=O)N[C@@H]2CNC[C@H]2NC(=O)c2ccc3[nH]ncc3c2)cc1 | Serine/threonine-protein kinase MRCK beta (CDC42BPB, Homo sapiens, UniProt Q9Y5S2) | enzyme activity, inhibitor | 0.75 µM | remaining activity | 7% |
| C[C@H]1O[C@H](O[C@H]2[C@H](O)[C@@H](O)[C@@H](O[C@H]3[C@H](O)[C@@H](O)C(O)O[C@@H]3CO)O[C@@H]2CO)[C@H](O)[C@@H](O)[C@@H]1N[C@H]1C=C(CO)[C@@H](O)[C@H](O)[C@H]1O (stereo partly drawn) | AMY2 | enzyme activity, inhibitor | 10 µg/mL | inhibition | 23.1% |
| CC(C)(C)n1nnc([C@H](CCCNC(=N)CCl)NC(=O)c2ccccc2C(=O)O)n1 | PADI3 | enzyme activity, inhibitor | – | kinact/KI | 292 M⁻¹ s⁻¹ |
| CN(O)N=Nc1ccc(S(=O)(=O)Nc2nccs2)cc1 | AMY2 | enzyme activity, inhibitor | 120 µg/mL | inhibition | 42.1% |
| O=C1O[C@H]2[C@@H]3OC(=O)c4cc(O)c(O)c(O)c4-c4c(O)c(O)c5oc(=O)c6c(c(O)c(O)c7oc(=O)c4c5c76)-c4c(cc(O)c(O)c4O)C(=O)OC[C@H]3OC(O)[C@@H]2OC(=O)c2cc(O)c(O)c(O)c2-c2c1cc(O)c(O)c2O (mixture of isomers) | Genome polyprotein, protease (Hepatitis C virus genotype 1b, UniProt Q9WMX2) | enzyme activity, inhibitor, fluorescence | – | IC90 | ~2500 nM |
| COc1cc(Cl)c(C(=O)N[C@@H](CN[C@H]2CC[C@@H](N)CC2)Cc2ccc(C#N)cc2)cc1-c1ccc(CN[C@H](C)c2ccc(C)cc2)o1 | Receptor-interacting serine/threonine-protein kinase 1 (RIPK1, Homo sapiens, UniProt Q13546) | enzyme activity, inhibitor | 1 µM | remaining activity | 96% |
| Cc1ccc(C(=O)Nc2ccc(CN3CCN(C)CC3)c(C(F)(F)F)c2)cc1C#Cc1cnc2cccnn12 | GAK | enzyme activity, inhibitor | 23.5 nM | remaining activity | 73% |
| COc1cc(C=CC(=O)CC(c2ccc([N+](=O)[O-])cc2)n2ccnc2)ccc1O (stereo not drawn) | AMY2 | enzyme activity, inhibitor, absorbance | 2.5 µg/mL | inhibition | 62.6% |
| FC(F)(F)c1cccc(Nc2ccnc3ccc(C(F)(F)F)cc23)c1 | GAK | thermal stability, DSF | 10 µM | ΔTm | 1.3 °C |
| Nc1ncnc2occ(-c3ccc(NC(=O)Nc4cc(C(F)(F)F)ccc4F)cc3)c12 | GAK | cell-free assay, inhibitor | 20 µM | remaining signal | 41% |
| Cn1c2c(c3ccc(Cl)c(Cl)c31)C(C#N)C1(CCNCC1)NC2=O (racemic) | Serine/threonine-protein kinase DCLK1 (DCLK1, Homo sapiens, UniProt O15075) | thermal stability, DSF | 10 µM | ΔTm | 0.9 °C |
| COc1cc(C=Cc2cc(-c3ccc(N(C)C)cc3)nc(O)n2)ccc1O | AMY2 | enzyme activity, inhibitor, absorbance | 10 µg/mL | inhibition | 82.6% |
| O=C(O)CCC(=O)C(=O)O | Lysine-specific demethylase 4D (KDM4D, Homo sapiens, UniProt Q6B0I6) | enzyme activity, substrate | – | Km | 6.9 µM |
| FC(F)(F)c1ccc2nccc(Nc3cccc(Br)c3)c2c1 | GAK | thermal stability, DSF | 10 µM | ΔTm | 3.8 °C |
| CN1CCN(C(=O)c2ccc3cc(CCNc4ccnc5ccc(C#N)cc45)ccc3c2)CC1 | Cyclin-dependent kinase 19, with cyclin C (CDK19, Homo sapiens, UniProt Q9BWU1) | binding, TR-FRET | – | kon | 939000 M⁻¹ s⁻¹ |
| C=CC(=O)Nc1ccc(-c2noc([C@@]3(C)CCCc4sc(N)c(C#N)c43)n2)cc1 | KRAS G12C | cell-free assay, inhibitor | – | kinact | 0.000194 s⁻¹ |
| FC(F)(F)Oc1cccc(-c2cnc3ccc(-c4ccncc4)nn23)c1 | Eukaryotic translation initiation factor 2-alpha kinase 3 (EIF2AK3, Homo sapiens, UniProt Q9NZJ5) | enzyme activity, inhibitor, radiometric | 5 µM | activity vs control | 67% |
| NCc1ccc(Br)cc1 | Maoa | enzyme activity, substrate | pH 7.5 | Km | 34 µM |
| Cc1cccc(N(O)N=Nc2ccc(S(=O)(=O)Nc3onc(C)c3C)cc2)c1 | AMY2 | enzyme activity, inhibitor | 120 µg/mL | inhibition | 31.6% |

| Compound | target | assay | setting | measurement | result |
| --- | --- | --- | --- | --- | --- |
| N=C(CCl)NCCC[C@H](NC(=O)c1ccccc1C(=O)O)c1nn[nH]n1 | PADI3 | enzyme activity, inhibitor | – | kinact/KI | 207 M⁻¹ s⁻¹ |
| COc1cc(C=CC(=O)CC(c2ccc(N(C)C)cc2)n2ccnc2)ccc1O (stereo not drawn) | AMY2 | enzyme activity, inhibitor, absorbance | 2.5 µg/mL | inhibition | 67.3% |
| CC(C)(C)n1nnc([C@H](CCCNC(=N)CCl)NC(=O)c2ccccc2)n1 | PADI3 | enzyme activity, inhibitor | – | kinact/KI | 7.67 M⁻¹ s⁻¹ |
| CCN(O)N=Nc1ccc(S(=O)(=O)Nc2cc(C)on2)cc1 | AMY2 | enzyme activity, inhibitor | 20 µg/mL | inhibition | 26.3% |
| C[C@@H]1CN(c2ccc3ncc(-c4ccc5[nH]nc(C6CC6)c5c4)n3n2)C[C@H](C)O1 | Cyclin-dependent kinase 19 (CDK19, Homo sapiens, UniProt Q9BWU1) | binding, competition with immobilised ligand | 50 nM | remaining binding | 90% |
| CCCN(O)N=Nc1ccc(S(=O)(=O)Nc2cc(C)on2)cc1 | AMY2 | enzyme activity, inhibitor | 20 µg/mL | inhibition | 10.5% |
| FC(F)(F)c1ccc2nccc(Nc3ccc4c(c3)OCO4)c2c1 | GAK | thermal stability, DSF | 10 µM | ΔTm | 3.2 °C |
| C=CC(=O)Nc1cccc(-c2noc([C@@]3(C)CCCc4sc(N)c(C#N)c43)n2)c1 | KRAS G12C | cell-free assay | – | kinact | 0.000185 s⁻¹ |
| Cc1noc(NS(=O)(=O)c2ccc(N=NN(C)O)cc2)c1C | AMY2 | enzyme activity, inhibitor | 20 µg/mL | inhibition | 21.1% |
| COc1cc(Nc2ccnc3ccc(C(C)(C)C)cc23)cc(OC)c1OC | GAK | thermal stability, DSF | 10 µM | ΔTm | 5.2 °C |
| CC(C)(C)n1nnc([C@H](CCCNC(=N)CCl)NC(=O)c2ccc(-c3ccccc3)cc2)n1 | PADI3 | enzyme activity, inhibitor | – | kinact/KI | 82.3 M⁻¹ s⁻¹ |
| COc1cc(Nc2ccnc3cc(C#N)ccc23)cc(OC)c1OC | GAK | thermal stability, DSF | 10 µM | ΔTm | 5.3 °C |
| N=C(CCl)NCCC[C@H](NC(=O)c1ccc(-c2ccccc2)cc1)c1nn[nH]n1 | PADI3 | enzyme activity, inhibitor | – | kinact/KI | 131 M⁻¹ s⁻¹ |
| FC(F)(F)c1ccc2nccc(Nc3ccc4c(c3)OCCO4)c2c1 | GAK | thermal stability, DSF | 10 µM | ΔTm | 1.5 °C |
| N=C(CF)NCCC[C@H](NC(=O)c1ccccc1C(=O)O)c1nn[nH]n1 | PADI3 | enzyme activity, inhibitor | – | kinact/KI | 63.3 M⁻¹ s⁻¹ |
| Fc1cc(Nc2ccnc3ccc(C(F)(F)F)cc23)ccc1Cl | GAK | thermal stability, DSF | 10 µM | ΔTm | 4.5 °C |
| NCc1ccc(F)cc1 | Maoa | enzyme activity, substrate | pH 7.5 | Km | 174 µM |
| Cc1noc(NS(=O)(=O)c2ccc(N=NN(O)c3ccccc3)cc2)c1C | AMY2 | enzyme activity, inhibitor | 240 µg/mL | inhibition | 63.2% |
| Fc1cccc(Nc2ccnc3ccc(C(F)(F)F)cc23)c1 | GAK | thermal stability, DSF | 10 µM | ΔTm | 4.3 °C |
